Marks after values point to notes of the source that are not given here.
Legend:
[1] = Metabolism of isoflavones by homogenate of germfree mouse small intestine; type: in vitro ADME; details: for Metabolized by incubation with germfree mouse small intestine (in words): 3 days anaerobically, both pH 5.0 and 7.4; for Aglycone detected after incubation against compound added / Glycoside detected after incubation against compound added: 3 days; for Hydrolysis by homogenate of germfree mouse small intestine (in words): without bacterial activity
How it was run: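 Upper small intestine from 14-week-old male germfree BALB/cA mice, homogenised anaerobically in 9 volumes BHI broth at pH 7.4 or 5.0. Test compound added from 5 mmol/l DMSO stock. Flavone internal standard added, then 5 extractions with equal-volume butanol, redissolved in 50% ethanol. Reversed-phase ODS HPLC (30 °C, acetonitrile/water/acetic acid gradient) with 260 nm diode-array detection. Values are % detected versus added.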

human fecal suspension = experiment: Metabolism of isoflavones by human fecal suspensions; type: in vitro ADME; details: for Tectorigenin detected after incubation: substrate Tectorigenin; for Genistein detected after incubation: substrate Genistein; for Glycitein detected after incubation: substrate Glycitein; for Daidzein detected after incubation: substrate Daidzein; for 6HG detected after incubation / 6HGDG detected after incubation: substrate 6HGDG

Structure (SMILES): COc1cc2c(=O)c(-c3ccc(O)cc3)coc2cc1O[C@@H]1O[C@H](CO)[C@@H](O)[C@H](O)[C@H]1O [Glycitin, glycitin]
- Glycitin metabolized detected as glycitein [1]: about 65%
- Metabolized by incubation with germfree mouse small intestine (in words) [1]: completely metabolized
- Aglycone detected after incubation against compound added ([1]; pH 5.0): 65.5%
- Glycoside detected after incubation against compound added ([1]; pH 5.0): 0.0%
- Aglycone detected after incubation against compound added ([1]; pH 7.4): 62.1%
- Glycoside detected after incubation against compound added ([1]; pH 7.4): 0.0%
- Hydrolysis by homogenate of germfree mouse small intestine (in words) [1]: highly hydrolyzed

Structure (SMILES): COc1c(O[C@@H]2O[C@H](CO[C@@H]3OC[C@@H](O)[C@H](O)[C@H]3O)[C@@H](O)[C@H](O)[C@H]2O)cc2occ(-c3ccc(O)cc3)c(=O)c2c1O [TGXG, Tectorigenin 7-O-xylosylglucoside]
- Substrate metabolized ([1]; pH 5.0): More than 95%
- Aglycone detected after incubation against compound added ([1]; pH 5.0): 97.1%
- Glycoside detected after incubation against compound added ([1]; pH 5.0): 4.9%
- Substrate metabolized ([1]; pH 7.4): 40%
- Aglycone detected after incubation against compound added ([1]; pH 7.4): 43.7%
- Glycoside detected after incubation against compound added ([1]; pH 7.4): 60.7%
- Hydrolysis by homogenate of germfree mouse small intestine (in words) [1]: highly hydrolyzed

Structure (SMILES): COc1c(O)cc2occ(-c3ccc(O)cc3)c(=O)c2c1O [Tectorigenin, tectorigenin]
- Detected intact after incubation ([1]; aglycone-form substrate): More than 95%
- Substrate metabolized (in words) (human fecal suspension; 1 fecal sample): about half
- Substrate metabolized (in words) (human fecal suspension; 8 of 10 fecal samples): metabolized completely
- Metabolite detected (in words) (human fecal suspension; mixed human feces): no metabolite was detected
- Substrate metabolized (in words) (human fecal suspension; mixed human feces): completely
- Tectorigenin detected after incubation (human fecal suspension; Mix, mixture of 10 samples): 0.0%
- Tectorigenin detected after incubation (human fecal suspension; fecal sample no. 1): 53.5%
- Tectorigenin detected after incubation (human fecal suspension; fecal sample no. 2): 2.6%
- Tectorigenin detected after incubation (human fecal suspension; fecal sample no. 3): 0.0%
- Tectorigenin detected after incubation (human fecal suspension; fecal sample no. 4): 0.0%
- Tectorigenin detected after incubation (human fecal suspension; fecal sample no. 5): 0.0%
- Tectorigenin detected after incubation (human fecal suspension; fecal sample no. 6): 0.0%
- Tectorigenin detected after incubation (human fecal suspension; fecal sample no. 7): 0.0%
- Tectorigenin detected after incubation (human fecal suspension; fecal sample no. 8): 0.0%
- Tectorigenin detected after incubation (human fecal suspension; fecal sample no. 9): 0.0%
- Tectorigenin detected after incubation (human fecal suspension; fecal sample no. 10): 0.0%

Structure (SMILES): O=c1c(-c2ccc(O)cc2)coc2cc(O)cc(O)c12 [Genistein]
- Detected intact after incubation ([1]; aglycone-form substrate): More than 95%
- Detected as intact substrate (human fecal suspension; 1 sample): 70%
- Substrate metabolized (human fecal suspension; 1 sample, incubation for 3 days): 94%
- Found intact (human fecal suspension; 2 samples): more than 90%
- Metabolites detected, including 6HG and equol (in words) (human fecal suspension; any incubates): No metabolites
- Substrate metabolized (in words) (human fecal suspension; mixed human feces): completely
- Genistein detected after incubation (human fecal suspension; Mix, mixture of 10 samples): 0.0%
- Genistein detected after incubation (human fecal suspension; fecal sample no. 1): 70.9%
- Genistein detected after incubation (human fecal suspension; fecal sample no. 2): 91.2%
- Genistein detected after incubation (human fecal suspension; fecal sample no. 3): 99.0%
- Genistein detected after incubation (human fecal suspension; fecal sample no. 4): 5.9%
- Genistein detected after incubation (human fecal suspension; fecal sample no. 5): 0.0%
- Genistein detected after incubation (human fecal suspension; fecal sample no. 6): 0.0%
- Genistein detected after incubation (human fecal suspension; fecal sample no. 7): 0.0%
- Genistein detected after incubation (human fecal suspension; fecal sample no. 8): 0.0%
- Genistein detected after incubation (human fecal suspension; fecal sample no. 9): 0.0%
- Genistein detected after incubation (human fecal suspension; fecal sample no. 10): 0.0%

Structure (SMILES): O=c1c(-c2ccc(O)cc2)coc2cc(O[C@@H]3O[C@H](CO)[C@@H](O)[C@H](O)[C@H]3O)cc(O)c12 [Genistin]
- Metabolized by incubation with germfree mouse small intestine (in words) [1]: completely metabolized
- Glycoside detected after incubation against compound added ([1]; pH 5.0): 0.0%
- Glycoside detected after incubation against compound added ([1]; pH 7.4): 0.0%
- Hydrolysis by homogenate of germfree mouse small intestine (in words) [1]: highly hydrolyzed

Structure (SMILES): COc1cc2c(=O)c(-c3ccc(O)cc3)coc2cc1O [Glycitein, glycitein]
- Substrate added that was resolved (in words) ([1]; aglycone-form substrate): about a half
- Substrate metabolized (human fecal suspension; all fecal samples including the mixed sample): At least 75%
- Glycitein detected after incubation (human fecal suspension; Mix, mixture of 10 samples): 8.0%
- Glycitein detected after incubation (human fecal suspension; fecal sample no. 1): 24.6^a %
- Glycitein detected after incubation (human fecal suspension; fecal sample no. 2): 17.5%
- Glycitein detected after incubation (human fecal suspension; fecal sample no. 3): 2.7%
- Glycitein detected after incubation (human fecal suspension; fecal sample no. 4): 10.7%
- Glycitein detected after incubation (human fecal suspension; fecal sample no. 5): 7.1%
- Glycitein detected after incubation (human fecal suspension; fecal sample no. 6): 0.0%
- Glycitein detected after incubation (human fecal suspension; fecal sample no. 7): 12.2%
- Glycitein detected after incubation (human fecal suspension; fecal sample no. 8): 3.2%
- Glycitein detected after incubation (human fecal suspension; fecal sample no. 9): 0.0%
- Glycitein detected after incubation (human fecal suspension; fecal sample no. 10): 5.6%

Structure (SMILES): O=c1c(-c2ccc(O)cc2)coc2cc(O)ccc12 [Daidzein, daidzein]
- Detected intact after incubation ([1]; aglycone-form substrate): More than 95%
- Daidzein detected after incubation (human fecal suspension; Mix, mixture of 10 samples): 30.1%
- Daidzein detected after incubation (human fecal suspension; fecal sample no. 1): 84.5%
- Daidzein detected after incubation (human fecal suspension; fecal sample no. 2): 90.8%
- Daidzein detected after incubation (human fecal suspension; fecal sample no. 3): 60.3%
- Daidzein detected after incubation (human fecal suspension; fecal sample no. 4): 96.4%
- Daidzein detected after incubation (human fecal suspension; fecal sample no. 5): 8.0%
- Daidzein detected after incubation (human fecal suspension; fecal sample no. 6): 0.0%
- Daidzein detected after incubation (human fecal suspension; fecal sample no. 7): 62.6%
- Daidzein detected after incubation (human fecal suspension; fecal sample no. 8): 13.9%
- Daidzein detected after incubation (human fecal suspension; fecal sample no. 9): 81.4%
- Daidzein detected after incubation (human fecal suspension; fecal sample no. 10): 8.4%

Structure (SMILES): COc1c(O[C@@H]2O[C@H](CO)[C@@H](O)[C@H](O)[C@H]2O)cc2occ(-c3ccc(O)cc3)c(=O)c2c1O [Tectoridin, tectoridin]
- Metabolized by incubation with germfree mouse small intestine (in words) [1]: completely metabolized
- Glycoside detected after incubation against compound added ([1]; pH 5.0): 0.0%
- Glycoside detected after incubation against compound added ([1]; pH 7.4): 0.0%
- Hydrolysis by homogenate of germfree mouse small intestine (in words) [1]: highly hydrolyzed

Structure (SMILES): O=c1c(-c2ccc(O)cc2)coc2cc(O[C@@H]3O[C@H](CO)[C@@H](O)[C@H](O)[C@H]3O)c(O[C@@H]3O[C@H](CO)[C@@H](O)[C@H](O)[C@H]3O)c(O)c12 [6HGDG, 6-hydroxygenistein 6,7-di-O-glucoside]
- Aglycone detected after incubation against compound added ([1]; pH 5.0): 0.0%
- Glycoside detected after incubation against compound added ([1]; pH 5.0): 99.4%
- Aglycone detected after incubation against compound added ([1]; pH 7.4): 0.0%
- Glycoside detected after incubation against compound added ([1]; pH 7.4): 106.2^a %
- Hydrolysis by homogenate of germfree mouse small intestine (in words) [1]: not hydrolyzed
- Metabolism by human fecal bacteria (in words) (human fecal suspension; incubation for 3 days): completely metabolized
- Metabolism by human fecal bacteria (in words) (human fecal suspension; incubation for 3 days, listed as 6-hydroxygenistein 6,7-di-O-glucoside): highly metabolized
- 6HGDG metabolized to its aglycone, 6HG (human fecal suspension; six out of 10 samples): 9 to 56%
- 6HG detected after incubation (human fecal suspension; Mix, mixture of 10 samples): 0.0%
- 6HGDG detected after incubation (human fecal suspension; Mix, mixture of 10 samples): 0.0%
- 6HG detected after incubation (human fecal suspension; fecal sample no. 1): 55.8%
- 6HGDG detected after incubation (human fecal suspension; fecal sample no. 1): 0.0^a %
- 6HG detected after incubation (human fecal suspension; fecal sample no. 2): 40.8%
- 6HGDG detected after incubation (human fecal suspension; fecal sample no. 2): 0.0%
- 6HG detected after incubation (human fecal suspension; fecal sample no. 3): 26.6%
- 6HGDG detected after incubation (human fecal suspension; fecal sample no. 3): 0.0%
- 6HG detected after incubation (human fecal suspension; fecal sample no. 4): 28.4%
- 6HGDG detected after incubation (human fecal suspension; fecal sample no. 4): 0.0%
- 6HG detected after incubation (human fecal suspension; fecal sample no. 5): 18.4%
- 6HGDG detected after incubation (human fecal suspension; fecal sample no. 5): 0.0%
- 6HG detected after incubation (human fecal suspension; fecal sample no. 6): 8.7%
- 6HGDG detected after incubation (human fecal suspension; fecal sample no. 6): 0.0%
- 6HG detected after incubation (human fecal suspension; fecal sample no. 7): 0.0%
- 6HGDG detected after incubation (human fecal suspension; fecal sample no. 7): 0.0%
- 6HG detected after incubation (human fecal suspension; fecal sample no. 8): 0.0%
- 6HGDG detected after incubation (human fecal suspension; fecal sample no. 8): 0.0%
- 6HG detected after incubation (human fecal suspension; fecal sample no. 9): 0.0%
- 6HGDG detected after incubation (human fecal suspension; fecal sample no. 9): 0.0%
- 6HG detected after incubation (human fecal suspension; fecal sample no. 10): 0.0%
- 6HGDG detected after incubation (human fecal suspension; fecal sample no. 10): 0.0%
